In general, IC50 refers to the concentration needed to halve the response being measured. For orientation: GI50 means the concentration giving 50% growth inhibition.

We go through 1 compound from ChEMBL document CHEMBL4190287, “Identification of Antiangiogenic Potential and Cellular Mechanisms of Napyradiomycin A1 Isolated from the Marine-Derived Streptomyces sp. YP127” (J Nat Prod, 2017).

Calls of active or inactive are those of the source. No cut-off for these calls is given here.

Series [1] in a line: Antiproliferative activity against human BJ6 cells at 0.2 to 20 uM after 72 hrs by IncuCyte live imaging.
For series [2], the system named is HUVEC. In words: Downregulation of VE-cadherin mRNA level in HUVEC at 20 uM after 48 hrs by qRT-PCR method relative to control. It is filed as functional, Homo sapiens. (In general: Quantitative PCR measures a nucleic acid by following its amplification.)
In series [3] the test system is HUVEC. In words: Antiproliferative activity against HUVEC assessed as inhibition of Ki67 expression at 20 uM after 24 hrs by immunofluorescent microscopic analysis. It is filed as functional, cell-based. To be noted: Homo sapiens. A digest of the protocol: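 HUVECs seeded 4 × 10^4 per well on gelatin, treated 24 h; fixed 4% paraformaldehyde 10 min, permeabilized 0.1% Triton X-100 10 min, blocked 10% normal horse serum 1 h RT, anti-Ki-67 1 h, Cy3 secondary, DAPI nuclear stain; fluorescence microscopy.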

In series [4] the test system is HUVEC. In words: Cytotoxicity against HUVEC assessed as cell death at 20 uM after 24 hrs by YOYO-1 Iodide staining based fluorescence assay. The settings on record: human.
Series [5] deals with HUVEC. In words: Downregulation of PECAM1 mRNA level in HUVEC at 20 uM after 48 hrs by qRT-PCR method relative to control. It is filed as functional, Homo sapiens.
The subject of series [6] is HUVEC. In words: Antiinvasive activity in HUVEC assessed as inhibition of VEGF-induced cell invasion at 20 uM measured every 3 hrs for 48 hrs relative to control. It is filed as functional, Homo sapiens. The arrangement: scale not given: the % may be the effect or the level left. The gist of the method:
(§1)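 Wound made in HUVEC monolayer (1 × 10^5 cells/well, grown overnight) with pin wounding device, washed with PBS; growth-factor-reduced basement membrane matrix overlaid on wound, compound-containing medium added. Tip cells at invasive front counted after 24 and 48 h of treatment versus control, live-cell imaging.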

For series [7], the system named is HUVEC. In words: Downregulation of PECAM1 expression in HUVEC at 20 uM after 24 to 48 hrs by Western blot method. It is filed as functional, cell-based. To be noted: Homo sapiens. In general terms: Immunoblotting shows a protein as a band on a membrane.
Series [8] relates to HUVEC. In words: Downregulation of PECAM1 mRNA level in HUVEC at 20 uM after 24 hrs by qRT-PCR method relative to control. It is filed as functional, Homo sapiens.
The subject of series [9] is HUVEC. In words: Antiangiogenic activity in HUVEC assessed as inhibition of VEGF-induced tube formation after 24 hrs by calcein-AM dye based fluorescence assay. The settings on record: Homo sapiens. It is filed as functional, cell-based. The gist of the method:
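HUVECs (passage 6–8) seeded at 6 × 10^4 cells on growth-factor-reduced Matrigel, incubated 24 h with compound at various concentrations plus 10 ng/mL recombinant human VEGF; stained 2 μg/mL Calcein AM 20 min, 37 °C, imaged. Tubes with three branch points counted; three independent experiments, mean tube numbers; IC50 from concentration–response.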

Series [10] deals with HUVEC. Briefly: Downregulation of VE-cadherin mRNA level in HUVEC at 20 uM after 24 hrs by qRT-PCR method relative to control. It is filed as functional, Homo sapiens. A digest of the protocol:
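Total RNA from compound- or DMSO-treated HUVECs (24 h) extracted, cDNA made, VE-cadherin mRNA quantified by real-time PCR relative to control.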

For series [11], the system named is HUVEC. Briefly: Antiproliferative activity against HUVEC after 72 hrs by Celltiter-Glo luminescent cell viability assay. It is filed as functional. The settings on record: Homo sapiens. A digest of the protocol:
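HUVECs seeded 2.5 × 10^3 per well, treated with compound at different concentrations; confluency imaged every 6 h over 72 h. At 72 h viable cells measured by CellTiter-Glo luminescence; GI50 calculated.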

In series [12] the test system is HUVEC. In words: Antiinvasive activity in HUVEC assessed as inhibition of VEGF-induced cell invasion at 20 uM measured every 3 hrs for 24 hrs relative to control. It is filed as functional, Homo sapiens. On the set-up: scale not given: the % may be the effect or the level left. A digest of the protocol: as §1
Series [13] has as its system HUVEC. In words: Induction of cellular permeability in HUVEC at 20 uM by Transwell assay. It is filed as functional, cell-based. To be noted: Homo sapiens, TDE = time-dependent effect. The gist of the method:
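HUVECs (5 × 10^5 cells/well) grown 48 h on gelatin-coated Transwell inserts, then exposed to compound a further 48 h; 1 mg/mL FITC-dextran added to upper chamber and fluorescence transferred to lower chamber read on plate reader.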

Series [14] concerns HUVEC. In words: Downregulation of VE-cadherin expression in HUVEC at 20 uM by Western blot method. It is filed as functional, cell-based. The settings on record: Homo sapiens, TDE = time-dependent effect. The gist of the method: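 HUVEC lysates in RIPA buffer with protease inhibitors, separated on 4–12% SDS gradient gel, transferred to PVDF, probed with anti-VE-cadherin and anti-GAPDH, HRP secondary, ECL detection.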

In series [15] the test system is HUVEC. In words: Antimigratory activity against VEGF-stimulated HUVEC at 20 uM after 24 hrs by scratch wound-healing assay. The settings on record: Homo sapiens. It is filed as functional, cell-based. The gist of the method:
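HUVECs plated at 1 × 10^5 cells/well, grown overnight, wounded with pin device, washed twice with PBS; medium with 10 ng/mL VEGF plus compound or DMSO added. Live-cell images every 3 h for 24 h; wound confluence (cell density in wound area, %) computed by imaging algorithm.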

In the case of `CC(C)=CCC/C(C)=C/C[C@@]12OC(C)(C)[C@H](Cl)C[C@]1(Cl)C(=O)c1c(O)cc(O)cc1C2=O`, the Activity result in [1] is on record as “Non-Toxic”; in series [2], 94%; in series [4], “Non-Toxic”; in series [5] it was 70%; in series [6] it was 52%; in series [8], 53%. Further, the Activity in series [10] was 76%; in series [12], 43%; in [13] it was “Tde”; in [14], “Tde”. The inhibition entry in series [3] was “Active”. In addition, the outcome in series [7] was inactive. In [9], the IC50 was 10 µM. The 50% growth inhibitory concentration (GI50) in series [11] came out at 27.6 µM. Also, the result in series [15] was Active.
